Data set [1] addresses T1, CYP2B6 (Homo sapiens, UniProt P20813).
T1 sequence (P20813 whole entry): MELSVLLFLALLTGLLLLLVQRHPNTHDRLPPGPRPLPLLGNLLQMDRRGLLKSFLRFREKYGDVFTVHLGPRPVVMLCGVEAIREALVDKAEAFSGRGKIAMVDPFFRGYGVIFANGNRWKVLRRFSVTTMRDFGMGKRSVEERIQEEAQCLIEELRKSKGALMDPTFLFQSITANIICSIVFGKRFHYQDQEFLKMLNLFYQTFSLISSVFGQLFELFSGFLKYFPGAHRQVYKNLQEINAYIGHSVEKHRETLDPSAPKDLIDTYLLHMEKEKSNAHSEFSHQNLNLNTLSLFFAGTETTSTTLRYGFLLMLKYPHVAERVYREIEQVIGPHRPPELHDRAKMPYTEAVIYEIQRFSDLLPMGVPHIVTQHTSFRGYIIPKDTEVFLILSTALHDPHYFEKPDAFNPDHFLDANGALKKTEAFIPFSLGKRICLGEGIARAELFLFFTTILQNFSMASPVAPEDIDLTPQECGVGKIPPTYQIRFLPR
Description: Time dependent inhibition of CYP2B6 (unknown origin) at 0.3 uM by LC/MS system. It counts as ADME. The method, boiled down: (§1)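 CYP2B6 in human liver microsomes (1.0 mg/mL in preincubation), 0.1 M sodium phosphate, NADPH-generating system. Preincubation 0 or 30 min, then ten-fold dilution into incubation solution containing 50 μM bupropion (final) for 10 min. Activity is expressed as percent of the matched no-inhibitor control. % inactivation = 100 × [1 − control(30 min)/control(0 min)]; threshold 10%.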

Data set [2] concerns Liver microsome. The data set is described as follows: Covalent binding in human liver microsomes measured per mg of protein using radiolabelled compound at 10 uM after 1 hr incubation by liquid scintillation counting.
The test system of data set [3] is Liver microsome. Description: Metabolic activation in human liver microsomes assessed as [3H]GSH adduct formation rate measured per mg of protein at 100 uM by [3H]GSH trapping assay.
Data set [4] can be described thus: Intrinsic clearance for reactive metabolites formation per mg of protein based on cytochrome P450 (unknown origin) inactivation rate by TDI assay. As to conditions: human.
A short description of data set [5]: Intrinsic clearance for reactive metabolites formation assessed as summation of [3H]GSH adduct formation rate-based reactive metabolites formation and cytochrome P450 (unknown origin) inactivation rate-based reactive metabolites formation. As to conditions: human.
Data set [6] concerns Liver microsome. To be noted: human, microsomes, 100 µM.
In another data set the target is T2, CYP1A2 (Homo sapiens, UniProt P05177).
T2 sequence (P05177 whole entry): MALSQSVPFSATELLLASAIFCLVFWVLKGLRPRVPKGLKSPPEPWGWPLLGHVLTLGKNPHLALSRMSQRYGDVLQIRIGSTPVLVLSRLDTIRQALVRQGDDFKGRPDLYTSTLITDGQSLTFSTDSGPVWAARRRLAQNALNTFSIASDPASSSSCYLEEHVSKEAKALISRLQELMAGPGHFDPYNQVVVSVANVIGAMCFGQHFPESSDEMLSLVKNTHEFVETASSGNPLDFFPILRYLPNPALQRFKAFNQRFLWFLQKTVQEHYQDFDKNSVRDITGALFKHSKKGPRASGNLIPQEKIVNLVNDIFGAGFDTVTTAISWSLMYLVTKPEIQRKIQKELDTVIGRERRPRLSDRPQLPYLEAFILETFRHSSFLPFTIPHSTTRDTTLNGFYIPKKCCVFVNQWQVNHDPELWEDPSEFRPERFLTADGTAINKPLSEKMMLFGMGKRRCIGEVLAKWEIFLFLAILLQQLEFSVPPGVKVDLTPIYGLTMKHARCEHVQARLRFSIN
Description: in vitro.

Data set [7] addresses T3, CYP2C9 (Homo sapiens, UniProt P11712). Description: in vitro.
Data set [8] has as its target T4, CYP2C19 (Homo sapiens, UniProt P33261). Description: in vitro. As to conditions: microsomes.
The target of data set [9] is T5, CYP2D6 (Homo sapiens, UniProt P10635). The data set is described as follows: in vitro.
In data set [10] the target is T6, CYP2C8 (Homo sapiens, UniProt P10632).
T6 sequence (P10632 whole entry): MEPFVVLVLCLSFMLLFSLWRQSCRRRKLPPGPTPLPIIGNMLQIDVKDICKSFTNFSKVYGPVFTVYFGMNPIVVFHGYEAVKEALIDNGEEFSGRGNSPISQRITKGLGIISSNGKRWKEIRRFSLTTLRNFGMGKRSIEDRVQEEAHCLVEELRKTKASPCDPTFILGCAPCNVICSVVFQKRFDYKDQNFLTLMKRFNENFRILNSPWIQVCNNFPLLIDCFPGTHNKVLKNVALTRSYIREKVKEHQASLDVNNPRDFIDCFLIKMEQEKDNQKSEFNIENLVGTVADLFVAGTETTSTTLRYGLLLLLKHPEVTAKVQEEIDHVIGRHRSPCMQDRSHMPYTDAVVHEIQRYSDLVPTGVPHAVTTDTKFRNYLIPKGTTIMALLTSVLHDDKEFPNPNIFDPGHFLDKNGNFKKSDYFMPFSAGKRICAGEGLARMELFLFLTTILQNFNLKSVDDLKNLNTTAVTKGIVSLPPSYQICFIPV
Description: in vitro.

The target in data set [11] is T1, CYP2B6. The data set is described as follows: Time dependent inhibition of CYP2B6 (unknown origin) at 30 uM by LC/MS system. The class given is ADME. The method, boiled down: as §1
For data set [12], the target named is T6, CYP2C8. The data set is described as follows: Time dependent inhibition of CYP2C8 (unknown origin) at 10 uM by LC/MS system. The class given is ADME. Put shortly: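 CYP2C8 in human liver microsomes (1.0 mg/mL in preincubation), 0.1 M sodium phosphate, NADPH-generating system. Preincubation 0 or 30 min, then ten-fold dilution into incubation with 10 μM paclitaxel (final) for 10 min.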

The target in data set [13] is T3, CYP2C9. The data set is described as follows: Time dependent inhibition of CYP2C9 (unknown origin) at 30 uM by LC/MS system. The class given is ADME. The method, boiled down: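 Human liver microsomes at 1.0 mg/mL were preincubated 0 or 30 min with compound and NADPH-generating system in 0.1 M sodium phosphate, then diluted ten-fold into incubation containing 200 μM tolbutamide (final) for 10 min to probe CYP2C9. Percent of matched no-inhibitor control was determined at each time. Inactivation = 100 × [1 − ratio of 30-min to 0-min values]; 10% threshold.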

Data set [14] addresses T7, CYP3A4 (Homo sapiens, UniProt P08684). The data set is described as follows: Time dependent inhibition of CYP3A4 (unknown origin) at 50 uM by LC/MS system. The class given is ADME. Put shortly: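 CYP3A4: human liver microsomes at 0.5 mg/mL in preincubation, 0.1 M sodium phosphate, NADPH-generating system, 0 or 30 min. Ten-fold dilution into incubation with 2.5 μM midazolam (final), 10 min. Each value is relative to the matched control without inhibitor. % enzyme inactivation = 100 × [1 − %control(30 min)/%control(0 min)]; 10% threshold.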

The target of data set [15] is T4, CYP2C19. Description: in vitro. As to conditions: human liver microsomes.
The target of data set [16] is T4, CYP2C19. The data set is described as follows: Time dependent inhibition of CYP2C19 in human liver microsomes at 30 uM by LC/MS system. It counts as ADME. Put shortly: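 Human liver microsomes at 2.0 mg/mL in preincubation, 0.1 M sodium phosphate, NADPH-generating system; 0- or 30-min preincubation with inhibitor, then tenfold dilution into incubation containing 50 μM (S)-mephenytoin for 10 min; LC separation. Percent inactivation = 100×[1 − %control(30 min)/%control(0 min)] versus inhibitor-free controls; >10% counted positive. Concentration reduced from 100 μM for strong reversible inhibitors.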

Data set [17] has as its target T5, CYP2D6. Description: Time dependent inhibition of CYP2D6 (unknown origin) at 10 uM by LC/MS system. It counts as ADME. The method, boiled down: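 CYP2D6 activity was measured with 30 μM dextromethorphan (final) after 0 or 30 min preincubation of compound with human liver microsomes (1.0 mg/mL) and NADPH-generating system in 0.1 M sodium phosphate. A ten-fold dilution was followed by a 10-min incubation. % inactivation = 100 × [1 − %control(30 min)/%control(0 min)]; threshold 10%.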

The target of data set [18] is T1, CYP2B6. Description: in vitro.
In data set [19] the target is T7, CYP3A4. Description: in vitro.
Data set [20] concerns the target T1, CYP2B6. Description: in vitro. The source holds these as a separate data set.

This note sets out measurements from ChEMBL document CHEMBL3526118, “Combination of GSH trapping and time-dependent inhibition assays as a predictive method of drugs generating highly reactive metabolites” (Drug Metab Dispos, 2011).

Some results are limits rather than exact numbers.

T5 sequence (P10635 whole entry): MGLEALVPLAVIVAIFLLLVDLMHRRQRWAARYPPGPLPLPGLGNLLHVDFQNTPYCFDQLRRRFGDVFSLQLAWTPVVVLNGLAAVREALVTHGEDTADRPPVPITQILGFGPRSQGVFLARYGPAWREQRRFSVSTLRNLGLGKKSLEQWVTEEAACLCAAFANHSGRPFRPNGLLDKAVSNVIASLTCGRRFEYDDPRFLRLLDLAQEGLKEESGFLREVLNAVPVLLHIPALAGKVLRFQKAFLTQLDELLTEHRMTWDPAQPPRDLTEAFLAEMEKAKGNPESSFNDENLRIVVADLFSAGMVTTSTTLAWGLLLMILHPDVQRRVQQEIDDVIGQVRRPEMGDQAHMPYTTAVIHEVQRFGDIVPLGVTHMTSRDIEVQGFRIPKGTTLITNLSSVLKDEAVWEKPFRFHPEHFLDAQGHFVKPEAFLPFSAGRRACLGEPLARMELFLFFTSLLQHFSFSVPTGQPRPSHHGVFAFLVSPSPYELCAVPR
T7 sequence (P08684 whole entry): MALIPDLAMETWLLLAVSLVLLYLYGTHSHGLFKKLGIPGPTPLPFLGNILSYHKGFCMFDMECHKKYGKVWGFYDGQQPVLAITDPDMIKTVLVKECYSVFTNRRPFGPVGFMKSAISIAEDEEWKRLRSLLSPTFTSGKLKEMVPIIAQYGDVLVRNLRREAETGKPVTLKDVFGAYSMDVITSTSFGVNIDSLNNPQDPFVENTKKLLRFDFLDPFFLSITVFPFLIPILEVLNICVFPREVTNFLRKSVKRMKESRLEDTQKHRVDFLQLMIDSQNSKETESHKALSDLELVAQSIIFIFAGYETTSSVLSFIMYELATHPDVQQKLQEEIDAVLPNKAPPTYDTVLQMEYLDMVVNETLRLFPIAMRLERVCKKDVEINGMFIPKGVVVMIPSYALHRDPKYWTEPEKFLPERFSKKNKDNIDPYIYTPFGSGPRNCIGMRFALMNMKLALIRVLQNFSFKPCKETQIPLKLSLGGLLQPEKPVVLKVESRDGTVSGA
T4 sequence (P33261 whole entry): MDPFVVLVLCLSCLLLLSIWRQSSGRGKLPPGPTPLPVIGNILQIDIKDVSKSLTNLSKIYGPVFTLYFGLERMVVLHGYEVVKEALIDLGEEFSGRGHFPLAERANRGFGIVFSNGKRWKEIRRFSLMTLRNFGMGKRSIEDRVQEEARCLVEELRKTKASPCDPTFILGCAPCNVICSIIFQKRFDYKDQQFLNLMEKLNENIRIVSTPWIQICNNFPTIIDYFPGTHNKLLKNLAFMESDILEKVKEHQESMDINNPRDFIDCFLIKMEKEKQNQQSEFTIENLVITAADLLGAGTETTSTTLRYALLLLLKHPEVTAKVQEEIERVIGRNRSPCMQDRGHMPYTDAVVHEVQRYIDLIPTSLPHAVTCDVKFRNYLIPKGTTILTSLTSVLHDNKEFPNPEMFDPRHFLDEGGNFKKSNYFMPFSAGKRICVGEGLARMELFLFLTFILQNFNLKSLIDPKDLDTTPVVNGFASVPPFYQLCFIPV
T3 sequence (P11712 whole entry): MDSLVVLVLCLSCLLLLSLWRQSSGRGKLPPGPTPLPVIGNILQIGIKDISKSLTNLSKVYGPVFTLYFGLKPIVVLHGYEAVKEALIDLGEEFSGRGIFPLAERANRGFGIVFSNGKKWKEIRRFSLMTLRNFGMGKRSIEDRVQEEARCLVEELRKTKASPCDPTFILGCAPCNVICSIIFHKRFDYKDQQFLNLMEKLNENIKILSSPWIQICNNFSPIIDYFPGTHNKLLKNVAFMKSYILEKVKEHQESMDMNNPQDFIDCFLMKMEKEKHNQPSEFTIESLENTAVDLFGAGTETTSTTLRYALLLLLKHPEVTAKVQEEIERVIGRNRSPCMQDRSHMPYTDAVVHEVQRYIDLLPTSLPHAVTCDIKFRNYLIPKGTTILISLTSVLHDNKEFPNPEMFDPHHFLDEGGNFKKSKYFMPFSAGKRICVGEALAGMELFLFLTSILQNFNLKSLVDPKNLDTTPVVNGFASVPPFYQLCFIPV

With `COC(=O)[C@H](c1ccccc1Cl)N1CCc2sccc2C1` [CLOPIDOGREL], the inhibition at 0.3 µM at CYP2B6 [1] stood at 44%. In addition, in the data set on Liver microsome [2], the PB turned out to be 417.4 pmol. Also, in the data set with Liver microsome [3], the Drug metabolism was 23.6 pmol/min. Also, the values for the clearance in [4] and in data set [5] were 0.848 µL/min/mg and 1.08 µL/min/mg, respectively. For the same compound, in the data set on Liver microsome [6], the CLH amounted to 0.236 µL/min/mg. The inhibition at 100 µM was below 10% at CYP1A2; below 10% on CYP2C9 [7]; 10% against CYP2C19 [8]; below 10% against CYP2D6 [9]; below 10% against CYP2C8 [10].
In the case of `C#C[C@]1(O)CC[C@H]2[C@@H]3CCc4cc(O)ccc4[C@H]3CC[C@@]21C` [ETHINYL ESTRADIOL], the inhibition at 30 µM against CYP2B6 [11] was below 10%; against CYP2C9 [13], 27%. For the same compound, the PB with Liver microsome [2] is on record as 937.5 pmol. Besides, the Drug metabolism in the data set on Liver microsome [3] is 34 pmol/min. Moreover, the inhibition at 10 µM against CYP2C8 [12] and against CYP2C19 [15] was below 10% throughout. Also, the inhibition at 50 µM on CYP3A4 [14] came to 65%. The clearance amounted to 0.087 µL/min/mg in data set [4] and 0.427 µL/min/mg in data set [5]. Further, the CLH in the data set on Liver microsome [6] turned out to be 0.34 µL/min/mg. Moreover, the figures for the inhibition at 100 µM against CYP1A2 and on CYP2D6 [9] were 18% and below 10%, respectively.
With `CNCCC(Oc1ccc(C(F)(F)F)cc1)c1ccccc1` (stereo not given) [FLUOXETINE], the PB with Liver microsome [2] amounted to 15 pmol. The Drug metabolism result in the data set with Liver microsome [3] is on record as “metabolite_not_detected”. Testing at 30 µM on CYP2C19 [16] gave an inhibition of 36%. At CYP2D6 [17], this compound registered an inhibition at 10 µM below 10%. Further, the clearance in data set [4] and in data set [5] was 0.008 µL/min/mg in each case. Also, the inhibition at 100 µM on CYP1A2 was 12%; on CYP2B6 [18] it was below 10%; against CYP2C9 [7] it was below 10%; against CYP3A4 [19], below 10%; against CYP2C8 [10], below 10%.
Regarding `Clc1ccccc1CN1CCc2sccc2C1` [TICLOPIDINE], on CYP2D6 [17], the inhibition at 10 µM is below 10%. The inhibition at 0.1 µM against CYP2B6 [20] came out at 35%. Further, the inhibition at 100 µM is 36% against CYP1A2, below 10% at CYP2C9 [7], 26% at CYP3A4 [19] and below 10% at CYP2C8 [10].
